The source of these data is ChEMBL document CHEMBL3085696, “Aurora isoform selectivity: design and synthesis of imidazo[4,5-b]pyridine derivatives as highly selective inhibitors of Aurora-A kinase in cells” (J Med Chem, 2013).

Series [1] deals with Aurora kinase A (Homo sapiens, UniProt O14965, L215R). Nature of the series: Inhibition of autophosphorylation of aurora-A L215R mutant at T288 in human HCT116 cells after 2 hrs. The class given is cell-based, HCT-116. Summed up:
(§1)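 Cells transfected with N-terminal Myc-tagged Aurora-A (wild type or T217E, L215R or R220K mutant, made by Quikchange mutagenesis), then exposed to a range of inhibitor concentrations for 2 h. Lysed in LDS sample buffer, sonicated, boiled, run on LDS-PAGE and blotted to nitrocellulose. Probed with anti-P-T288 (Aurora-A autophosphorylation) and anti-P-histone H3 S10 (Aurora-B substrate) antibodies. Blots quantified and IC50 fitted.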

Series [2] concerns the target T1, Aurora kinase A (Homo sapiens) (UniProt O14965).
T1 sequence (whole entry): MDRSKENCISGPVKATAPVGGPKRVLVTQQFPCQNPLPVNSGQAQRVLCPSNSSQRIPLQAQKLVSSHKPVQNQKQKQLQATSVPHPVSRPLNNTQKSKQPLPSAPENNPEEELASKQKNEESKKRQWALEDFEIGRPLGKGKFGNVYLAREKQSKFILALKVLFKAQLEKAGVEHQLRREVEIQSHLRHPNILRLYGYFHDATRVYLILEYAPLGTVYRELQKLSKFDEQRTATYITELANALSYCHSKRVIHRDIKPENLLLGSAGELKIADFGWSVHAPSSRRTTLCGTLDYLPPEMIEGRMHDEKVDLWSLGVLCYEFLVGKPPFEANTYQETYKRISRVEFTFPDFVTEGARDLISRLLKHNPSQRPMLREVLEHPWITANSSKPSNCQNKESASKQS
To be noted: 1 uM.

The target in series [3] is Aurora kinase A (Homo sapiens, UniProt O14965, T217E). Nature of the series: Inhibition of autophosphorylation of aurora-A T217E mutant at T288 in human HeLa cells after 2 hrs. The class given is cell-based. Put shortly: as §1
In series [4] the target is T2, Aurora kinase A (Homo sapiens, UniProt O14965).
T2 sequence (O14965 whole entry): T1 sequence (whole entry)
Nature of the series: Inhibition of N-terminal HIS-tagged aurora-A (unknown origin) using 5FAM-LRRASLG-CONH2 as substrate after 60 mins. Summed up:
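Aurora-A (5 nM N-terminal His-tagged) incubated with 1.5 μM 5FAM-LRRASLG-CONH2 peptide and 20 μM ATP in 50 mM Tris pH 7.4, 200 mM NaCl, 5 mM MgCl2, 2 mM DTT, 0.1% Tween 20. Runs 60 min at room temperature; EDTA stop. Microfluidic separation of product from substrate. Duplicate 8-point curves, 0.25 pM–200 μM final, 1–2% DMSO. IC50 from four-parameter logistic fit.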

The subject of the next series is HCT-116. Put plainly: Antiproliferative activity against human HCT116 cells. The class given is functional.
Series [5] deals with T3, Aurora kinase B (Homo sapiens, UniProt Q96GD4). Put plainly: Inhibition of N-terminal Myc tagged aurora-B-mediated histone H3 phosphorylation at S10 in human HeLa cells after 2 hrs. The class given is cell-based. Put shortly:
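Cells transfected with Myc-tagged Aurora-A (wild type or T217E, L215R, R220K mutants) and treated with inhibitor concentrations for 2 h. Lysed in LDS buffer; SDS-type PAGE and western blot. Blots probed for P-T288 (Aurora-A autophosphorylation) and phospho-histone H3 S10 (Aurora-B substrate). Blots quantified; IC50 derived; ratio taken as H3 IC50 over T288 IC50.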

For a further series, the system named is Mus musculus. Nature of the series: Volume of distribution in Balb/C mouse at 5 mg/kg, iv and po. The class given is ADME, organism-based. Also noted: dose 5 mg/kg, route oral. As to conditions: in vivo. Put shortly:
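Female Balb/C mice given 5 mg/kg po or iv in 10% DMSO/5% Tween 20 in saline. Terminal cardiac-puncture plasma taken at 5, 15, 30 min and 1, 2, 4, 6, 24 h. Methanol precipitation with olomoucine internal standard. Analysis by LC/MS (ESI+ MRM).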

Series [6] concerns the target T3, Aurora kinase B. Nature of the series: Inhibition of full-length aurora-B (unknown origin) using 5FAMLRRASLG-CONH2 as substrate after 60 mins. Put shortly: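 Full-length Aurora-B/INCENP complex (1 nM) incubated with 1.5 μM 5FAM-LRRASLG-CONH2 peptide and 15 μM ATP in Tris pH 7.4 buffer with NaCl, MgCl2, DTT, Tween 20. Runs 60 min at room temperature, then EDTA stop. Microfluidic mobility-shift readout of percent conversion. Duplicate 8-point curves, 0.25 pM–200 μM final. IC50 by four-parameter logistic fit.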

T3 sequence (Q96GD4 whole entry): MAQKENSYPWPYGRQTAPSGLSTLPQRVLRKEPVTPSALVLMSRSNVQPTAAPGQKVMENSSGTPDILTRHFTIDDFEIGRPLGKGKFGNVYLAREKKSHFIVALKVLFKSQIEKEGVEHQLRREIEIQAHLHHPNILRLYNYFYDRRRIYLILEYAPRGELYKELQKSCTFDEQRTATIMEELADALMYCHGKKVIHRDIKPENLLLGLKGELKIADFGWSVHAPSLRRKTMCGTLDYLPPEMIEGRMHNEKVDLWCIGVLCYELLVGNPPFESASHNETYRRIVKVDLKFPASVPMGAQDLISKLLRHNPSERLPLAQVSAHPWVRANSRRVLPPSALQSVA
Sequence of Aurora kinase A (Homo sapiens, UniProt O14965, T217E) (O14965 whole entry I57V/T217E): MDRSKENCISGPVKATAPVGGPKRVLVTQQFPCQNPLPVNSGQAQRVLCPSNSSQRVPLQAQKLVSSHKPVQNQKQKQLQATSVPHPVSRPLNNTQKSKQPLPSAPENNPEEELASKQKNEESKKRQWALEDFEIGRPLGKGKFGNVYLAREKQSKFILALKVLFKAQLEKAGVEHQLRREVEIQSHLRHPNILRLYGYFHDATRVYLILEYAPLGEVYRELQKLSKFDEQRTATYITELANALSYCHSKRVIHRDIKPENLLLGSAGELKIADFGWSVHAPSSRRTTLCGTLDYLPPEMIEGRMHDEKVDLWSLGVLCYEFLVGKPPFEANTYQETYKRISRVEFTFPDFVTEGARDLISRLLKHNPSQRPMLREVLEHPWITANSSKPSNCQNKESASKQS
Sequence of Aurora kinase A (Homo sapiens, UniProt O14965, L215R) (O14965 whole entry I57V/L215R): as the sequence (O14965 whole entry I57V/T217E) above, with L215R, E217T counted along it

As for `Cc1nn(C)cc1-c1nc2c(Oc3ccc(C(=O)Nc4ccccc4)cc3)c(Cl)cnc2[nH]1`, the half-maximal inhibitory concentration (IC50) – broadly, the concentration needed to halve the response being measured – against Aurora kinase A [1] is 27 nM; against Aurora kinase A [3], 4.11 µM; against Aurora kinase A [4], 67 nM; on Aurora kinase B [5], 76.8 µM; against Aurora kinase B [6], 12.7 µM. For the same compound, in series [2], the inhibition (commonly the share of the control response that was lost under treatment) was above 80%. Moreover, growth in the series with HCT-116 was halved (GI50) at 2300 nM. The Vd with Mus musculus is 1.8 L/kg.
